As a reminder, the EC50 is the concentration at which the effect is half-maximal. What is called solubility is how much of the substance goes into solution per volume. The term Cmax denotes the highest concentration seen after dosing. Usually Tmax stands for the time from dosing to the highest level. The term half-life denotes the time in which the quantity being followed falls by half. By clearance is commonly meant the volume of plasma or blood freed of the substance per unit of time. The term bioavailability denotes the share of a dose that reaches the circulation, judged against a reference dose that is usually intravenous.

Data set [1] is described as follows: Antiviral activity against HIV1 BH10 harboring wild type reverse transcriptase infected in primary MT4 cells assessed as inhibition of virus-induced cytopathogenicity after 4 days by MTS assay. The format is functional, cell-based, Human immunodeficiency virus type 1 BH10. As to conditions: Human immunodeficiency virus 1, MT4, 96 h. On the technique in general: Damage to the host cells serves as the signal in cytopathic effect assays.

Data set [2] concerns Human immunodeficiency virus 1. Kind of data set: Antiviral activity against HIV1 harboring reverse transcriptase Y181C mutant infected in primary MT4 cells assessed as inhibition of virus-induced cytopathogenicity after 4 days by MTS assay. Format: functional, organism-based. To be noted: Human immunodeficiency virus 1, MT4, 96 h.
Data set [3] has as its system Human immunodeficiency virus 1. Kind of data set: Antiviral activity against HIV1 harboring reverse transcriptase K103N mutant infected in primary MT4 cells assessed as inhibition of virus-induced cytopathogenicity after 4 days by MTS assay. As to conditions: Human immunodeficiency virus 1, MT4, 96 h. Format: functional, organism-based.
Data set [4] relates to Human immunodeficiency virus 1. Kind of data set: Antiviral activity against HIV1 harboring reverse transcriptase Y181C/K103N double mutant infected in primary MT4 cells assessed as inhibition of virus-induced cytopathogenicity after 4 days by MTS assay. To be noted: Human immunodeficiency virus 1, MT4, 96 h. Format: functional, organism-based.
A short description of data set [5]: Aqueous solubility of the compound at pH 7. Format: physicochemical. As to conditions: aqueous medium.
Data set [6] can be described thus: Antiviral activity against HIV1 BH10 harboring wild type reverse transcriptase infected in secondary MT4 cells assessed as inhibition of virus-induced cytopathogenicity after 4 days by MTS assay. Format: functional, cell-based, Human immunodeficiency virus type 1 BH10. As to conditions: Human immunodeficiency virus 1, MT4, 96 h.
In data set [7] the test system is Human immunodeficiency virus 1. Nature of the data set: Antiviral activity against HIV1 harboring reverse transcriptase Y181C mutant infected in secondary MT4 cells assessed as inhibition of virus-induced cytopathogenicity after 4 days by MTS assay. Format: functional, organism-based. To be noted: Human immunodeficiency virus 1, MT4, 96 h.
Data set [8] has as its system Human immunodeficiency virus 1. Nature of the data set: Antiviral activity against HIV1 harboring reverse transcriptase K103N mutant infected in secondary MT4 cells assessed as inhibition of virus-induced cytopathogenicity after 4 days by MTS assay. The format is functional, organism-based. As to conditions: Human immunodeficiency virus 1, MT4, 96 h.
The test system of data set [9] is Human immunodeficiency virus 1. Nature of the data set: Antiviral activity against HIV1 harboring reverse transcriptase Y181C/K103N double mutant infected in secondary MT4 cells assessed as inhibition of virus-induced cytopathogenicity after 4 days by MTS assay. Format: functional, organism-based. As to conditions: Human immunodeficiency virus 1, MT4, 96 h.
Data set [10] can be described thus: Cmax in fasted Sprague-Dawley rat at 2 mg/kg, iv after 0.083 to 24 hrs by LC-MS/MS method. Format: ADME, organism-based. On the set-up: dose 2 mg/kg, route intravenous. As to conditions: in vivo.
Data set [11] in a line: Cmax in fasted Sprague-Dawley rat at 10 mg/kg, po after 0.083 to 24 hrs by LC-MS/MS method. Format: ADME, organism-based. Further details: dose 10 mg/kg, route oral. To be noted: in vivo. An outline of the steps:
(§1)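 Fasted Sprague Dawley rats received 10 mg/kg orally in 10% dimethylacetamide/10% ethanol/80% PEG400. Plasma was stored at -70 °C until LC-MS/MS quantitation. Values are mean parameters (n=3 or 2).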

A short description of data set [12]: Cmax in fed beagle dog at 1 mg/kg, iv after 0.083 to 24 hrs by LC-MS/MS method. Format: ADME, organism-based, Canis lupus familiaris. Further details: dose 1 mg/kg, route intravenous. To be noted: in vivo. Summed up:
(§2)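 Fed beagle dogs and fed male cynomolgus monkeys were dosed at 1 mg/kg IV or 5 mg/kg PO in 10% dimethylacetamide/10% ethanol/80% PEG400. Femoral-vein blood was drawn predose and at 0.083–24 h into lithium-heparin tubes. Plasma was stored at -70 °C and parent drug was measured by LC-MS/MS. Values are mean parameters (n=3 or 2).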

A short description of data set [13]: Cmax in fed beagle dog at 5 mg/kg, po after 0.083 to 24 hrs by LC-MS/MS method. The format is ADME, organism-based, Canis lupus familiaris. On the set-up: dose 5 mg/kg, route oral. As to conditions: in vivo. Summed up: as §2
Data set [14] can be described thus: Cmax in fed cynomolgus monkey at 1 mg/kg, iv after 0.083 to 24 hrs by LC-MS/MS method. Format: ADME, organism-based, Macaca fascicularis. On the set-up: dose 1 mg/kg, route intravenous. To be noted: in vivo. Summed up:
as §2

Data set [15] in a line: Cmax in fed cynomolgus monkey at 5 mg/kg, po after 0.083 to 24 hrs by LC-MS/MS method. The format is ADME, organism-based, Macaca fascicularis. To be noted: in vivo. Further details: dose 5 mg/kg, route oral. Summed up: as §2
Data set [16] can be described thus: Tmax in fed cynomolgus monkey at 5 mg/kg, po by LC-MS/MS method. Format: ADME, organism-based, Macaca fascicularis. As to conditions: in vivo. Summed up: as §2
The nature of data set [17]: Half life in fasted Sprague-Dawley rat at 2 mg/kg, iv by LC-MS/MS method. The format is ADME, organism-based. As to conditions: in vivo.
Data set [18] in a line: Half life in fasted Sprague-Dawley rat at 10 mg/kg, po by LC-MS/MS method. Format: ADME, organism-based. To be noted: in vivo. An outline of the steps:
as §1

A short description of data set [19]: Half life in fed beagle dog at 1 mg/kg, iv by LC-MS/MS method. As to conditions: in vivo. Format: ADME, organism-based, Canis lupus familiaris. Summed up: as §2
A short description of data set [20]: Half life in fed beagle dog at 5 mg/kg, po by LC-MS/MS method. Format: ADME, organism-based, Canis lupus familiaris. As to conditions: in vivo. Summed up:
as §2

A short description of data set [21]: Half life in fed cynomolgus monkey at 1 mg/kg, iv by LC-MS/MS method. As to conditions: in vivo. Format: ADME, organism-based, Macaca fascicularis. Summed up:
as §2

The nature of data set [22]: Half life in fed cynomolgus monkey at 5 mg/kg, po by LC-MS/MS method. To be noted: in vivo. Format: ADME, organism-based, Macaca fascicularis. Summed up:
as §2

Data set [23] can be described thus: Clearance in fasted Sprague-Dawley rat at 2 mg/kg, iv after 0.083 to 24 hrs by LC-MS/MS method. The format is ADME, organism-based. To be noted: in vivo.
Data set [24] in a line: Clearance in fed beagle dog at 1 mg/kg, iv after 0.083 to 24 hrs by LC-MS/MS method. The format is ADME, organism-based, Canis lupus familiaris. As to conditions: in vivo. An outline of the steps: as §2
The nature of data set [25]: Clearance in fed cynomolgus monkey at 1 mg/kg, iv after 0.083 to 24 hrs by LC-MS/MS method. Format: ADME, organism-based, Macaca fascicularis. To be noted: in vivo. An outline of the steps:
as §2

Data set [26] is described as follows: Oral bioavailability in fed beagle dog at 5 mg/kg after 0.083 to 24 hrs by LC-MS/MS method. The format is ADME, organism-based, Canis lupus familiaris. As to conditions: in vivo. An outline of the steps:
as §2

Data set [27] in a line: Oral bioavailability in fed cynomolgus monkey at 5 mg/kg after 0.083 to 24 hrs by LC-MS/MS method. Format: ADME, organism-based, Macaca fascicularis. To be noted: in vivo. Summed up:
as §2

Data set [28] in a line: Half life in rat hepatocytes. Format: ADME, cell-based, Hepatocyte. Summed up:
(§3)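 Metabolic stability was measured in hepatocytes as the half-life (min) of parent compound depletion. Values come from independent experiments using hepatocytes from 5 to 7 donors.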

Data set [29] can be described thus: Half life in dog hepatocytes. Format: ADME, cell-based, Canis lupus familiaris, Hepatocyte. An outline of the steps:
as §3

Data set [30] in a line: Half life in monkey hepatocytes. Format: ADME, cell-based, Macaca mulatta, Hepatocyte. As to conditions: rhesus monkey. Summed up:
as §3

In data set [31] the test system is Human immunodeficiency virus 1. Nature of the data set: Potency index, ratio of EFV EC50 to compound EC50 for HIV1 harboring reverse transcriptase K103N mutant. Format: functional.
The test system of data set [32] is Human immunodeficiency virus 1. Kind of data set: Potency index, ratio of EFV EC50 to compound EC50 for HIV1 harboring reverse transcriptase Y181C/K103N double mutant. Format: functional.
The nature of data set [33]: Selectivity ratio of EC50 for HIV1 harboring reverse transcriptase Y181C/K103N double mutant to EC50 for HIV1 BH10 harboring wild type reverse transcriptase. Format: functional.

Converted amounts (≈) assume the structure as drawn.

Turning to `COP(=O)(c1cccc(C(C)C)c1)c1c(C(N)=O)[nH]c2ccc(Cl)cc12` (stereo unspecified), the EC50 in data set [1] was determined as 0.5 nM; in data set [2] it was 8.4 nM; in [3], 1.6 nM; in [4], 92.6 nM. Also, the solubility in data set [5] turned out to be 0.8 µM (≈ 0.313 µg/mL).
Regarding `COP(=O)(c1cccc(/C=C/C#N)c1)c1c(C(N)=O)[nH]c2ccc(Cl)cc12` (stereo unspecified), the EC50 in data set [6] was found to be 3.4 nM; in [7], 3.2 nM; in data set [8] it was 1.8 nM; in [9] it was 49.5 nM.
With `COP(=O)(c1cc(C)cc(/C=C/C#N)c1)c1c(C(N)=O)[nH]c2ccc(Cl)cc12` (racemic), the EC50 in data set [1] was determined as 2.9 nM; in data set [2], 3 nM; in [3] it was 3 nM; in [4] it was 16.6 nM.
With `COP(=O)(c1cc(C)cc(/C=C/C#N)c1)c1c(C(N)=O)[nH]c2ccc(Cl)cc12` (single isomer, unassigned; form 1) [FOSDEVIRINE], the EC50 was 1 nM in data set [1], 1.3 nM in data set [2], 2.8 nM in data set [3] and 11 nM in data set [4]. This molecule had a solubility in data set [5] of 20 µM (≈ 8.28 µg/mL). Also, the Cmax in [10] stood at 88 ng/mL; in data set [11], 25 ng/mL; in data set [12] it was 290 ng/mL; in [13] it was 18 ng/mL; in [14], 1460 ng/mL; in data set [15], 945 ng/mL. Also, in [16], the Tmax turned out to be 3 h. For the same molecule, the half-life in data set [17] is 12 min; in data set [18], 354 min; in data set [19] it was 234 min; in data set [20], 144 min; in data set [21], 120 min; in [22], 186 min. The values for the half-life in data set [28], in [29] and in data set [30] were 17 min, 21 min and 52 min, respectively. Moreover, the clearance in [23] is 1.18 mL/min/kg; in data set [24], 30.5 mL/min/kg; in data set [25], 5.5 mL/min/kg. In addition, the bioavailability came out at 4% in data set [26] and 42% in data set [27]. The “Ratio EC50” value is 30 in data set [31] and 4 in data set [32].
As to `COP(=O)(c1cccc2ccccc12)c1c(C(N)=O)[nH]c2ccc(Cl)cc12` (stereo unspecified), the EC50 is 17.5 nM in data set [1], 357 nM in data set [2], 727 nM in data set [3] and more than 1000 nM in [4].
The like results for `COP(=O)(c1cccs1)c1c(C(N)=O)[nH]c2ccc(Cl)cc12` (stereo unspecified) were, in that order, 0.3 nM, 3.4 nM, 8.6 nM and more than 1000 nM.
The like results for `COP(=O)(c1cc(C)cc(Br)c1)c1c(C(N)=O)[nH]c2ccc(Cl)cc12` (stereo unspecified) were, in that order, 3 nM, 6 nM, 25 nM and 368 nM.
The matching figures for `COP(=O)(c1cc(F)cc(F)c1)c1c(C(N)=O)[nH]c2ccc(Cl)cc12` (stereo unspecified): 0.7 nM, 6.5 nM, 25.5 nM and 642 nM.
As to `COP(=O)(c1cc(C)cc(OCC#N)c1)c1c(C(N)=O)[nH]c2ccc(Cl)cc12` (stereo unspecified), the Ratio EC50 in data set [33] is more than 1000. For the same molecule, the EC50 in data set [1] is 0.08 nM; in [2], 8.7 nM; in data set [3], 1.8 nM; in [4], 111 nM.
As to `COP(=O)(c1cc(C)cc(F)c1)c1c(C(N)=O)[nH]c2ccc(Cl)cc12` (stereo unspecified), the EC50 came out at 0.2 nM in [1], 3.4 nM in data set [2], 0.5 nM in [3] and 69 nM in data set [4]. For the same molecule, the solubility in [5] came out at 1.7 µM (≈ 0.647 µg/mL).
The like results for `COP(=O)(c1cc(C)cc(C)c1)c1c(C(N)=O)[nH]c2ccc(Cl)cc12` (stereo unspecified) were, in that order, 1 nM, 15 nM, 4 nM, 238 nM and 0.9 µM (≈ 0.339 µg/mL).
Take `COP(=O)(c1cc(C(F)(F)F)cc(C(F)(F)F)c1)c1c(C(N)=O)[nH]c2ccc(Cl)cc12` (stereo unspecified): the EC50 in [1] was 24.6 nM; in data set [2], 527 nM; in data set [3] it was 947 nM; in data set [4], more than 1000 nM.
